The record followed here is the RNAGym collection of RNA variant scans (doi:10.1126/science.aae0568).

The chains are these.
B1: tRNA (parent)
chain: GUUCCGUUGGCGUAAUGGUAACGCGUCUCCCUCCUAAGGAGAAGACUGCGGGUUCGAGUCCCGUACGGAACG

This sample holds only a part of the variants without activity.

The variants in this data set derive from B1. In words: yeast fitness relative to wild type (ratio to wild type); higher = fitter; tRNA-Arg(CCU), competitive growth, 37 C, YPD. In a few lines:
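Changes in genotype frequencies gave Darwinian fitness relative to wild type. Frequencies were read by 100-nucleotide paired-end sequencing of gene amplicons before and after pooled Saccharomyces cerevisiae strains, carrying tRNA-Arg(CCU) gene variants at the native locus, were competed in YPD at 37°C for 24 hours in six replicates. A genotype was kept only with ≥ 100 starting reads, and estimates < 0.5 were set to 0.5.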
In the case of U3G U35A A70G, the yeast fitness is ≤ 0.5.

Regarding C4A C5A C29G G38C A65U, the yeast fitness is ≤ 0.5.

For C4A C27A G38A C62A, the yeast fitness was ≤ 0.5.

Regarding C4A A21G A45U A69U, the yeast fitness was 0.655.

As to C4A A14U A20C U28G C66U, the yeast fitness amounted to 0.557.

As for C4A C22G C30U A40G A45C, the yeast fitness is ≤ 0.5.

C4A C11G A69U: the yeast fitness was ≤ 0.5.

Consider C4A C22U U28C, for which the yeast fitness was ≤ 0.5.

With U3G U26A C29A C34A G38A A65U, the yeast fitness is ≤ 0.5.

On to C4A C5G A37G C46G, for which the yeast fitness was ≤ 0.5.

Regarding C4A A20C U47A, the yeast fitness is ≤ 0.5.

Regarding C4A C61U G68A, the yeast fitness turned out to be 0.541.

As to C4A C29G G68C, the yeast fitness is ≤ 0.5.

C4A C5G C46G: the yeast fitness was ≤ 0.5.

With C4A A14C A21C C22U C24U C29U U53C, the yeast fitness came to 0.568.

For the variant C4A A21U C46A, the yeast fitness came out at 0.58.

Turning to C4A A14C C27A, the yeast fitness was ≤ 0.5.

For C4A C27U U32C G48C, the yeast fitness is ≤ 0.5.

For the variant C4A A45U G51A, the yeast fitness is ≤ 0.5.

With C4A A43C G58A, the yeast fitness came to 0.588.

As for C4A A37G, the yeast fitness was determined as 0.754.

As to C4A A37U, the yeast fitness was found to be 0.795.

In the case of C4A A20G C24G C31G C62U, the yeast fitness stood at 0.598.

Turning to C4A A20G G44C A45G C55U, the yeast fitness is ≤ 0.5.

In the case of U3G U26A U28G A45C U54C G67A A69U, the yeast fitness is ≤ 0.5.

For C4A C11U C31G U53C U54G, the yeast fitness was ≤ 0.5.

Take C4A C5G A20G A57U G68U: the yeast fitness is ≤ 0.5.

As for C4A C22U C27U, the yeast fitness was ≤ 0.5.

Regarding C4A C31U, the yeast fitness came to 0.864.

As for C4A A20U C24U U26G C27U A36C A45U C55G, the yeast fitness was found to be 0.607.

Turning to U3G U28C, the yeast fitness was 0.888.

As for U3G U28A, the yeast fitness is 0.605.

As to U3G U59A, the yeast fitness came out at 0.793.

Consider C4A A20C A42C U54C, for which the yeast fitness is ≤ 0.5.

With C4A C33G G41C G56C G58A G63C A65U, the yeast fitness is ≤ 0.5.

On to C4A A36G A40G C66U, for which the yeast fitness was determined as 0.624.

For the variant C4A A21G G68A, the yeast fitness was determined as 0.7.

For C4A C30U U59A, the yeast fitness was ≤ 0.5.

With C4A C5A A43G, the yeast fitness was 0.529.

For C4A C11U G18A A65C, the yeast fitness was determined as 0.505.

Consider C4A A14C C24U G25A C34A, for which the yeast fitness is 0.571.

Take C4A C24A A42G U59A: the yeast fitness was ≤ 0.5.

C4A C11U A57C: the yeast fitness was ≤ 0.5.

C4A C24G G44C: the yeast fitness was ≤ 0.5.

For the variant C4A A14U A20C U28G G63A, the yeast fitness was determined as 0.562.

On to C4A A14G C49A, for which the yeast fitness is ≤ 0.5.

As for C4A C29G A57G U59A A69U, the yeast fitness was ≤ 0.5.

Take C4A C29U G52C: the yeast fitness was ≤ 0.5.

For C4A C5A C22A U28G C33G A57G G67C, the yeast fitness is ≤ 0.5.

In the case of C4A C33U A36C A40G, the yeast fitness is ≤ 0.5.

Regarding C4A C11U A40G, the yeast fitness was ≤ 0.5.

For the variant C4A C5U C22G G44C, the yeast fitness is ≤ 0.5.

U3G U35G A37U U47C G56C A69C: the yeast fitness is ≤ 0.5.

Turning to C4A A15U U19A C27A C29U C33U A70U, the yeast fitness is ≤ 0.5.

Consider C4A C29G A57G U59A G68U A70G, for which the yeast fitness worked out at 0.571.

In the case of C4A C24G U28G C31U, the yeast fitness is ≤ 0.5.

As for C4A A20G A42C C46G C49U A69C, the yeast fitness is ≤ 0.5.

As for C4A A14G C22G C29U, the yeast fitness turned out to be 0.569.

Turning to C4A A21C C22U G50C G51A A70U, the yeast fitness turned out to be 0.559.

As for C4A A42G A45C, the yeast fitness is ≤ 0.5.

Regarding C4A A43G, the yeast fitness came to 0.785.

As to C4A A43C, the yeast fitness was 0.89.

On to C4A C22U C33G A45C U53G A69C, for which the yeast fitness is 0.57.

With C4A C27U C33U A36U G63C, the yeast fitness is ≤ 0.5.

For C4A C46A G56A, the yeast fitness was found to be 0.736.

Turning to C4A A40U G52C C60G A69C, the yeast fitness was found to be 0.55.

Regarding C4A C55U A57U U64G, the yeast fitness was ≤ 0.5.

As for C4A A40G, the yeast fitness came to 0.828.

Regarding C4A A43U C60A, the yeast fitness is ≤ 0.5.

With C4A A42U C55G, the yeast fitness was ≤ 0.5.

As to C4A A15U G18C G56C G67A, the yeast fitness is ≤ 0.5.

In the case of C4A C49U A69C, the yeast fitness is 0.555.

Turning to C4A A15G G17A C33U A57U U59C, the yeast fitness was ≤ 0.5.

As to C4A A15U A42G C61U, the yeast fitness is ≤ 0.5.

Take C4A C11G U19G A42G: the yeast fitness was ≤ 0.5.

Take C4A C22A G44C: the yeast fitness was ≤ 0.5.

As to C4A C34G, the yeast fitness stood at 0.563.

As for C4A A14C G38A U59G, the yeast fitness was ≤ 0.5.

Regarding C4A A65C, the yeast fitness was determined as 0.658.

As to C4A A57G C62G C66G, the yeast fitness was ≤ 0.5.

On to C4A C46U A57C, for which the yeast fitness was 0.529.

With C4A C11G U19G U53C, the yeast fitness stood at 0.698.

For C4A A43U U47G, the yeast fitness was ≤ 0.5.

For the variant C4A A42C C66G G68C, the yeast fitness was ≤ 0.5.

Consider C4A C11A A57G, for which the yeast fitness is ≤ 0.5.

For the variant C4A A20G C60A A70C, the yeast fitness was ≤ 0.5.

As to C4A A37U A43G G58C C60G, the yeast fitness was found to be 0.654.

On to C4A C34G G38C, for which the yeast fitness is ≤ 0.5.

With C4A C5U G48C, the yeast fitness was ≤ 0.5.

For the variant C4A A20G C24G C31G, the yeast fitness was ≤ 0.5.

C4A C24A G41C G51C: the yeast fitness was ≤ 0.5.

C4A C33A A40U A70G: the yeast fitness is ≤ 0.5.

For the variant C4A C31A A45U, the yeast fitness was ≤ 0.5.

Turning to C4A C31G C55A, the yeast fitness came to 0.534.

With C4A A15G U32C U35C G67C A69U, the yeast fitness was ≤ 0.5.

On to C4A A14G C24U U32G A43G C66U, for which the yeast fitness is 0.573.

With C4A A14U A20C U28G U32A, the yeast fitness was ≤ 0.5.

Take C4A A20C C27U U32C C46U: the yeast fitness was ≤ 0.5.

For the variant C4A A15U C61A, the yeast fitness came to 0.78.

For the variant C4A C5G C24G C29U, the yeast fitness was ≤ 0.5.

For C4A C46U U47C C55U, the yeast fitness is ≤ 0.5.

For C4A A21C C22U G50C, the yeast fitness is 0.617.

With C4A A15G A40G U64A, the yeast fitness was ≤ 0.5.

With C4A C11U G56C C62G G68C, the yeast fitness was ≤ 0.5.

For the variant C4A C5U U19A C55U, the yeast fitness was 0.539.

On to C4A C22U G48C, for which the yeast fitness is ≤ 0.5.

Consider C4A C24G G41U, for which the yeast fitness was ≤ 0.5.

On to U3G U35A, for which the yeast fitness amounted to 0.533.

For C4A A65U A69U, the yeast fitness turned out to be 0.774.

For C4A A15U G18C G56C, the yeast fitness was ≤ 0.5.

On to C4A C5A G23A, for which the yeast fitness is ≤ 0.5.

With C4A A14G G23C A65G, the yeast fitness was ≤ 0.5.

With C4A C33U A57G C66G, the yeast fitness is ≤ 0.5.

In the case of C4A A15U, the yeast fitness amounted to 0.645.

With C4A A15C, the yeast fitness worked out at 0.544.

In the case of C4A A57G A70C, the yeast fitness came to 0.617.

For the variant C4A A57G A70U, the yeast fitness was found to be 0.587.

C4A A20G C34U: the yeast fitness was ≤ 0.5.

On to C4A C5G A20C A40U C61G, for which the yeast fitness is ≤ 0.5.

In the case of C4A C34G C62A C66U, the yeast fitness is ≤ 0.5.

As for C4A A42G, the yeast fitness was determined as 0.991.

C4A A42C: the yeast fitness amounted to 0.794.

For the variant C4A A14U A20C U28G C49U, the yeast fitness was ≤ 0.5.

As to C4A C27U U28G C33G A36G C61G, the yeast fitness was ≤ 0.5.

For the variant C4A A14U A20C U28G U54C, the yeast fitness is ≤ 0.5.

With C4A C5G G50A U53A C60U G63C, the yeast fitness came out at 0.614.

Turning to C4A C24G G44C A70U, the yeast fitness was ≤ 0.5.

C4A C33A A36C G67A: the yeast fitness is ≤ 0.5.

In the case of C4A A65U C66A, the yeast fitness was ≤ 0.5.

As to C4A C24A G67A, the yeast fitness was ≤ 0.5.

For C4A A15G G56C, the yeast fitness worked out at 0.583.

As for C4A C22G A37U U47A C62U, the yeast fitness was ≤ 0.5.

C4A C22U U59A: the yeast fitness is ≤ 0.5.

Turning to C4A A37C A42C, the yeast fitness stood at 0.506.

C4A C22U A70C: the yeast fitness was 0.663.

C4A C22U: the yeast fitness worked out at 0.789.

For C4A C22G, the yeast fitness is 0.65.

With C4A C33A C62A, the yeast fitness came to 0.668.

Regarding C4A A36G C46G A57C, the yeast fitness was ≤ 0.5.

For the variant C4A C30U, the yeast fitness came out at 0.756.

In the case of C4A A14G G18A G25C, the yeast fitness is ≤ 0.5.

As to C4A C11A C29G A40G, the yeast fitness is 0.574.

As to C4A A15C C60U U64A C66A G68A A69G, the yeast fitness was ≤ 0.5.

For the variant C4A A20C, the yeast fitness amounted to 0.64.

With C4A A57C C61G, the yeast fitness is ≤ 0.5.

Consider C4A A37G G63C, for which the yeast fitness was 0.552.

Take C4A C11A C61U: the yeast fitness was ≤ 0.5.

C4A A14C: the yeast fitness was 0.591.

Regarding C4A C5G U8A C30A C62A, the yeast fitness was ≤ 0.5.

Consider C4A C22G C33G U54G, for which the yeast fitness was ≤ 0.5.

With C4A A15U G48A, the yeast fitness worked out at 0.559.

As to C4A C24U A65U, the yeast fitness is ≤ 0.5.

C4A A20G C24A G52C U54A: the yeast fitness is ≤ 0.5.

With C4A C22A C29U A69U, the yeast fitness is ≤ 0.5.

Regarding C4A C29A A70C, the yeast fitness is ≤ 0.5.

On to C4A A21C C22U G50C A70U, for which the yeast fitness was 0.73.

In the case of C4A C11G C31A A42G C66A, the yeast fitness was ≤ 0.5.

In the case of C4A A21C, the yeast fitness was 0.775.

For the variant C4A A21G, the yeast fitness worked out at 0.974.

Take C4A A14G C30G A45G G52A G63A: the yeast fitness was ≤ 0.5.

With C4A A45U, the yeast fitness came out at 0.818.

Take C4A A45G: the yeast fitness was 0.808.

U3G U47A G68C: the yeast fitness is ≤ 0.5.

With C4A A14U C34U U54C, the yeast fitness was ≤ 0.5.

In the case of C4A A15G C33G C60A A70C, the yeast fitness was 0.599.

Take C4A A15C A20C: the yeast fitness was ≤ 0.5.

Turning to C4A A65C G67U, the yeast fitness was ≤ 0.5.
